According to ChEMBL document CHEMBL1137159, “Aminotriazine 5-HT7 antagonists” (Bioorg Med Chem Lett, 2004):

Legend:
[1] = biological target: 5-hydroxytryptamine receptor 7 (Homo sapiens, UniProt P34969); test: Binding affinity against 5-Hydroxy tryptamine 7 receptor
Procedure, shortened: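 Membranes from CHO cells expressing human 5-HT7, homogenized, pelleted at 18,000g, stored at -80 °C. Each well held 30 µg protein in 50 mM HEPES. Incubation was 60 min at 25 °C with 0.1-1000 nM compound and 1 nM [3H]-5-carboxamidotryptamine; nonspecific binding was defined with 10 µM serotonin. Stopped with ice-cold HEPES, GF/B filtration, scintillation counting. Ki by nonlinear regression; triplicate or more.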

[2] = biological target: 5-hydroxytryptamine receptor 6 (Homo sapiens, UniProt P50406); test: Binding affinity against 5-Hydroxy tryptamine 6 receptor
Chain of 5-hydroxytryptamine receptor 6 (P50406 whole entry): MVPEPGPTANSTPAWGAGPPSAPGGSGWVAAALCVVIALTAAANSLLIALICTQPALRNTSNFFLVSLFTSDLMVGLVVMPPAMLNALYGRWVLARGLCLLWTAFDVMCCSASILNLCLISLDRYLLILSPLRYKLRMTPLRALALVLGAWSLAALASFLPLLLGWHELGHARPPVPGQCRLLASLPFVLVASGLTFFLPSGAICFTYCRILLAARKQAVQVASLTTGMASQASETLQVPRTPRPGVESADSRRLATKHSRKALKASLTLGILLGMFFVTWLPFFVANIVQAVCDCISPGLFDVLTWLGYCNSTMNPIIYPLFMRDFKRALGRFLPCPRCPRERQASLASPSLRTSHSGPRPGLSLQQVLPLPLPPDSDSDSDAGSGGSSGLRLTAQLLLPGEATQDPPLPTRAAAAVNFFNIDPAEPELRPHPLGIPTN

[3] = biological target: T1, Adrenergic receptor alpha-1 (Homo sapiens, UniProt P35348+P25100+P35368); test: Binding affinity against Alpha1 adrenergic receptor; assay type: protein assay
T1 sequence (P35348 whole entry): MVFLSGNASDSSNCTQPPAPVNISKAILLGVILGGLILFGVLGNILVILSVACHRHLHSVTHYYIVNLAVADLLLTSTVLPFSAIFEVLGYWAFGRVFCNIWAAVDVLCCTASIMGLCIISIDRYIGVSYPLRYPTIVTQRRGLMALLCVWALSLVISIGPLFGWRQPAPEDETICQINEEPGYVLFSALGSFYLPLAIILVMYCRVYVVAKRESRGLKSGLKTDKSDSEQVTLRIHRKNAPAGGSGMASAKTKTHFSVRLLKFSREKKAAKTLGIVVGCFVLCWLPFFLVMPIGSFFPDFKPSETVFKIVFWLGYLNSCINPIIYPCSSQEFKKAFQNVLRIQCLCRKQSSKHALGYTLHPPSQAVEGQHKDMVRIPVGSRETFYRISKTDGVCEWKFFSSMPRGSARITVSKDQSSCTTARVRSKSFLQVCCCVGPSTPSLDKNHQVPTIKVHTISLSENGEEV
T1 sequence (P25100 whole entry): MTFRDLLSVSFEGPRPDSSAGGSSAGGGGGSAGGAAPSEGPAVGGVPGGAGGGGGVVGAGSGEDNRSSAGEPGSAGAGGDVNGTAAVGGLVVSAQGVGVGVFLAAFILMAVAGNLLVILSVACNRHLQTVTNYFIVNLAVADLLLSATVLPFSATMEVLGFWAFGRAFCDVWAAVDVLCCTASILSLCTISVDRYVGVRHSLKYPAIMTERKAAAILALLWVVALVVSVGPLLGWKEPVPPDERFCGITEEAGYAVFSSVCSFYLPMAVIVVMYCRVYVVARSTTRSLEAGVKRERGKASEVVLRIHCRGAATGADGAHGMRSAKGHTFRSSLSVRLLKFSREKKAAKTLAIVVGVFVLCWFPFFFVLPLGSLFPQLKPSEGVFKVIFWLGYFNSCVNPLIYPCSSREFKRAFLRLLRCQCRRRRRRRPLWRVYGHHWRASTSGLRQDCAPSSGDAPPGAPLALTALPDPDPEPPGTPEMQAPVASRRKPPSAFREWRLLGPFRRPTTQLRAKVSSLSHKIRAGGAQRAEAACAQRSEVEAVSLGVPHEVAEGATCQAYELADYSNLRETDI
T1 sequence (P35368 whole entry): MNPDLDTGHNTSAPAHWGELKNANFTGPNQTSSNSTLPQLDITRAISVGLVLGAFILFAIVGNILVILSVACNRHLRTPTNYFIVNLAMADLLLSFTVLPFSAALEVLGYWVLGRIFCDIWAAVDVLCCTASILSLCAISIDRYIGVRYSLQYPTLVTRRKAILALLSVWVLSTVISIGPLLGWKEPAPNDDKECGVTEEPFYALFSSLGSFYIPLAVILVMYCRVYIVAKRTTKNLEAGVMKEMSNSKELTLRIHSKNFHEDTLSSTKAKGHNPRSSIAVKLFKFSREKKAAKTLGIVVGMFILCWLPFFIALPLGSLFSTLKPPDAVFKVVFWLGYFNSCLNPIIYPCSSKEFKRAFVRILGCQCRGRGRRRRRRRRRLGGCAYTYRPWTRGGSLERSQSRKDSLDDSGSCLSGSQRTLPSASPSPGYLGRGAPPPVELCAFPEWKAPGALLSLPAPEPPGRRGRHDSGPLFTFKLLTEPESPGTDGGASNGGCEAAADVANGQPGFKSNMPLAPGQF

[4] = Oral bioavailability in rat; assay type: ADME, organism-based; details: in vivo
[5] = biological target: T2, 5-hydroxytryptamine receptor 2C (Homo sapiens, UniProt P28335); test: Binding affinity against 5-Hydroxy tryptamine 2C receptor
T2 sequence (P28335 whole entry): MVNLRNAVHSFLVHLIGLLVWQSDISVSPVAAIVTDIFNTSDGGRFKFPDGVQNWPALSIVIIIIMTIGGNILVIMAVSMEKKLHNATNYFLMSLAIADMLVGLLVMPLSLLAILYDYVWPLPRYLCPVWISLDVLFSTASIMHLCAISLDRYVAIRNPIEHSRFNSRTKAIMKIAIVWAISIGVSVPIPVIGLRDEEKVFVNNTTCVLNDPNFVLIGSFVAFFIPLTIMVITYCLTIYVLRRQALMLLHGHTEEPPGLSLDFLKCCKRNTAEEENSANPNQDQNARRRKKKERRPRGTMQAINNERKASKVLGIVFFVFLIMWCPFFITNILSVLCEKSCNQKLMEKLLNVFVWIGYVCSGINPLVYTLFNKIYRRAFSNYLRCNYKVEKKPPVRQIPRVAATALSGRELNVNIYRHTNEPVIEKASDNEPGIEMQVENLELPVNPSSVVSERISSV

Chain of 5-hydroxytryptamine receptor 7 (P34969 whole entry): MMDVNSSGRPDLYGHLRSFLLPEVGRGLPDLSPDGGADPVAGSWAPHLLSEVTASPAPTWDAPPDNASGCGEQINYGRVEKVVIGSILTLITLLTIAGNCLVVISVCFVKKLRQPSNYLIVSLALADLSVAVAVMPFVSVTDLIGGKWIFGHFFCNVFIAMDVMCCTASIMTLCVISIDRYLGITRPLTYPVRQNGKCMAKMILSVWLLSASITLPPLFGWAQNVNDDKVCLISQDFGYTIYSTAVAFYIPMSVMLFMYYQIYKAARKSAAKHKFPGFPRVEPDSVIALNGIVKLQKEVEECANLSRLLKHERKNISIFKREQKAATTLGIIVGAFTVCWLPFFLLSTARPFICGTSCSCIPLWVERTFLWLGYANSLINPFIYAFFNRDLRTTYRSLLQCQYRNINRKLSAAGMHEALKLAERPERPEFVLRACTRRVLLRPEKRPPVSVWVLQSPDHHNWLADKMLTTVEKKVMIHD

Compound	Ki [1]	Ki [2]	Ki [3]	bioavailability [4]	Ki [5]
CC(Nc1nc(N)nc(NCCc2ccccc2)n1)c1ccc(F)cc1 (stereo not drawn)	8 nM				
CC(Nc1nc(N)nc(NCCc2cccnc2)n1)c1ccc(F)cc1 (racemic)	> 41000 nM				
CC(Nc1nc(N)nc(NCCOc2ccccc2)n1)c1ccccc1 (racemic)	8 nM				
C[C@H](Nc1ncnc(NCCOc2ccccc2)n1)c1ccccc1	3 nM				
C[C@H](Nc1nc(F)nc(NCCOc2ccccc2)n1)c1ccccc1	10 nM				
Cc1nc(NCCOc2ccccc2)nc(N[C@@H](C)c2ccccc2)n1	54 nM				
C[C@H](Nc1nc(N)nc(NCCOc2ccccc2)n1)c1ccccc1	3 nM	> 1000 nM	300 nM	12%	> 1000 nM
C[C@H](Nc1nc(N)nc(NCCOc2ccc(F)cc2)n1)c1ccc(F)cc1		> 1000 nM	100 nM	57%	> 1000 nM
C[C@H](Nc1nc(N)nc(NCCc2ccccn2)n1)c1ccc(F)cc1	9 nM	> 1000 nM	> 1000 nM	15%	160 nM

The next lines start with the values.

Ki [1]	Ki [2]	Ki [3]	bioavailability [4]	Ki [5]	Compound
2 nM	172 nM	200 nM	44%	20 nM	C[C@H](Nc1nc(N)nc(NCCc2ccc(F)cc2)n1)c1ccc(F)cc1
> 1000 nM					C[C@@H](Nc1nc(N)nc(NCCOc2ccccc2)n1)c1ccccc1
23 nM					C[C@H](Nc1nc(NCCOc2ccccc2)nc(N(C)C)n1)c1ccccc1
> 1000 nM					CC(Nc1nc(N)nc(NCCc2ccncc2)n1)c1ccc(F)cc1 (racemic)
2 nM	380 nM	> 1000 nM		10 nM	CC(Nc1nc(N)nc(NCCc2cccs2)n1)c1ccc(F)cc1 (racemic)
60 nM					CC(Nc1nc(N)nc(NCCCc2ccccc2)n1)c1ccccc1 (racemic)
